Source: ChEMBL document CHEMBL5653622 (Oncotarget, 2016)
pIC50: −log10 of the molar value. Calls of active or inactive are those of the source. The calls are words filed in the database; no cut-off is given here.

Assays:
[1] = Tmax in BALB/C mouse plasma at 10 mg/kg, iv by LC/MS-MS analysis; format: ADME, organism-based
[2] = target: Ribosomal protein S6 kinase alpha-3 (Homo sapiens, UniProt P51812); test: Inhibition of human RSK2 assessed as remaining activity at 10 uM in presence of ATP by radiometric kinase assay relative to control
[3] = target: Protein kinase C gamma type (Homo sapiens) (UniProt P05129); test: Inhibition of human PKC gamma assessed as remaining activity at 10 uM in presence of ATP by radiometric kinase assay relative to control
[4] = target: Protein kinase C zeta type (Homo sapiens) (UniProt Q05513); test: Inhibition of human PKCz assessed as remaining activity at 10 uM in presence of ATP by radiometric kinase assay relative to control
[5] = target: NUAK family SNF1-like kinase 1 (Homo sapiens) (UniProt O60285); test: Inhibition of human NUAK1 assessed as remaining activity at 10 uM in presence of ATP by radiometric kinase assay relative to control
[6] = target: Myosin light chain kinase, smooth muscle (Homo sapiens) (UniProt Q15746); test: Inhibition of human SmMLCK assessed as remaining activity at 10 uM in presence of ATP by radiometric kinase assay relative to control
[7] = target: Serine/threonine-protein kinase MARK1 (Homo sapiens) (UniProt Q9P0L2); test: Inhibition of human MARK1 assessed as remaining activity at 10 uM in presence of ATP by radiometric kinase assay relative to control
[8] = target: Serine/threonine-protein kinase Nek2 (Homo sapiens) (UniProt P51955); test: Inhibition of human NEK2a assessed as remaining activity at 10 uM in presence of ATP by radiometric kinase assay relative to control
[9] = target: Serine/threonine-protein kinase pim-3 (Homo sapiens) (UniProt Q86V86); test: Inhibition of human PIM3 assessed as remaining activity at 10 uM in presence of ATP by radiometric kinase assay relative to control
[10] = target: Homeodomain-interacting protein kinase 1 (Homo sapiens) (UniProt Q86Z02); test: Inhibition of human HIPK1 assessed as remaining activity at 10 uM in presence of ATP by radiometric kinase assay relative to control
[11] = target: Homeodomain-interacting protein kinase 3 (Homo sapiens) (UniProt Q9H422); test: Inhibition of human HIPK3 assessed as remaining activity at 10 uM in presence of ATP by radiometric kinase assay relative to control
[12] = target: Serine/threonine-protein kinase PAK 6 (Homo sapiens) (UniProt Q9NQU5); test: Inhibition of human PAK6 assessed as remaining activity at 10 uM in presence of ATP by radiometric kinase assay relative to control
[13] = target: Serine/threonine-protein kinase 26 (Homo sapiens) (UniProt Q9P289); test: Inhibition of human MST4 assessed as remaining activity at 10 uM in presence of ATP by radiometric kinase assay relative to control
[14] = target: Serine/threonine-protein kinase TAO1 (Homo sapiens) (UniProt Q7L7X3); test: Inhibition of human TAO1 assessed as remaining activity at 10 uM in presence of ATP by radiometric kinase assay relative to control
[15] = target: Testis-specific serine/threonine-protein kinase 1 (Homo sapiens) (UniProt Q9BXA7); test: Inhibition of human TSSK1 assessed as remaining activity at 10 uM in presence of ATP by radiometric kinase assay relative to control
[16] = target: Tyrosine-protein kinase CSK (Homo sapiens) (UniProt P41240); test: Inhibition of human CSK assessed as remaining activity at 10 uM in presence of ATP by radiometric kinase assay relative to control
[17] = target: High affinity nerve growth factor receptor (Homo sapiens) (UniProt P04629); test: Inhibition of human TrkA assessed as remaining activity at 10 uM in presence of ATP by radiometric kinase assay relative to control
Homo sapiens = organism: Homo sapiens; test: Inhibition of human VEG-FR assessed as remaining activity at 10 uM in presence of ATP by radiometric kinase assay relative to control
[18] = target: Interleukin-1 receptor-associated kinase 1 (Homo sapiens) (UniProt P51617); test: Inhibition of human IRAK1 assessed as remaining activity at 10 uM in presence of ATP by radiometric kinase assay relative to control
[19] = target: Dual specificity protein kinase TTK (Homo sapiens) (UniProt P33981); test: Inhibition of human TTK assessed as remaining activity at 10 uM in presence of ATP by radiometric kinase assay relative to control
[20] = target: Serine/threonine-protein kinase BRSK2 (Homo sapiens) (UniProt Q8IWQ3); test: Inhibition of human BRSK2 assessed as remaining activity at 10 uM in presence of ATP by radiometric kinase assay relative to control
[21] = target: Ribosomal protein S6 kinase alpha-1 (Homo sapiens, UniProt Q15418); test: Inhibition of human RSK1 at 10 uM in presence of ATP by radiometric kinase assay relative to control
[22] = target: NUAK family SNF1-like kinase 1 (Homo sapiens) (UniProt O60285); test: Inhibition of human NUAK1 at 10 uM in presence of ATP by radiometric kinase assay relative to control
[23] = target: NUAK family SNF1-like kinase 1 (Homo sapiens, UniProt O60285); test: Inhibition of human NUAK1 by FRET based Z-LYTE kinase assay
HT-29 = test: Induction of apoptosis in human HT-29 cells assessed as increased in cleaved PARP in presence of gemcitabine by Western blotting analysis; format: functional, cell-based
Mus musculus [24] = test: In vivo inhibition of CHK1 in CRTac:Ncr-Fox1 mouse xenografted with human HT-29 cells assessed as reduction of phosphorylation of CHK1 on S296 at 100 mg/kg, po administered for 24 hrs by Western blotting analysis; format: functional, organism-based
In short: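 HT29 s.c. xenografts in female athymic nude mice. Single gemcitabine dose 100mg/kg i.v. on day 0, then one inhibitor dose 50 or 100mg/kg p.o. (DPTW vehicle) 24h later. Tumors taken 24h after the last dose, western blotted, and signals quantified by normalizing to GAPDH.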

Mus musculus [25] = test: In vivo inhibition of CHK1 in CRTac:Ncr-Fox1 athymic mouse xenografted with human Calu-6 cells assessed as enhanced phosphorylation of CHK1 on S345 at 150 mg/kg, po in presence of gemcitabine and carboplatin by Western blotting analysis; format: functional, organism-based
In short: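 Female CRTac:Ncr-Fox1(nu) athymic mice carried s.c. Calu6 xenografts. Tumors were taken 6h after the last inhibitor dose, lysed in CHAPS buffer, and immunoblotted with GAPDH as loading control.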

[26] = Toxicity in Emu-Myc driven transgenic mouse transplant model of B-cell lymphoma assessed as reduction in weight of kidney at 150 mg/kg, po administered for 9 days; format: organism-based; conditions: in vivo, 216 h, time 9 day
[27] = Toxicity in Emu-Myc driven transgenic mouse transplant model of B-cell lymphoma assessed as reduction in weight of thymus at 150 mg/kg, po administered for 9 days; format: organism-based; conditions: in vivo, 216 h, time 9 day

Sequence of NUAK family SNF1-like kinase 1 (Homo sapiens) (O60285 whole entry): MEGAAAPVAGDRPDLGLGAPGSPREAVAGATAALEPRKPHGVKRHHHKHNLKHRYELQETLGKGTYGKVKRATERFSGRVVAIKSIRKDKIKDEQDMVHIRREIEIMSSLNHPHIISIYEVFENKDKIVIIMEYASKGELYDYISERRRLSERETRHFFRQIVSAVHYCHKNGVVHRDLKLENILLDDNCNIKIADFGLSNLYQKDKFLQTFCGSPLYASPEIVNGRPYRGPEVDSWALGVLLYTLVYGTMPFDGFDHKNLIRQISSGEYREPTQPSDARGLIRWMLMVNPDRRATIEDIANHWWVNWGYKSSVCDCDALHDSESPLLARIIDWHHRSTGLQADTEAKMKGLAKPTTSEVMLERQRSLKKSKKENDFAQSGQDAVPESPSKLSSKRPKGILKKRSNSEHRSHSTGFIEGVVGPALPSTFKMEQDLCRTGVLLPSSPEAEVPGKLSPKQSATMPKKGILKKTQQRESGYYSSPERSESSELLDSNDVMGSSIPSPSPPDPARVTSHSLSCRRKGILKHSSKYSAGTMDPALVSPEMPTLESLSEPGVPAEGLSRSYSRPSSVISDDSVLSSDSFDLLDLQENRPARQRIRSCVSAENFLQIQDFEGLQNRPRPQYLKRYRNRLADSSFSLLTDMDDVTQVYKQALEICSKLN
Sequence of Ribosomal protein S6 kinase alpha-3 (P51812 whole entry): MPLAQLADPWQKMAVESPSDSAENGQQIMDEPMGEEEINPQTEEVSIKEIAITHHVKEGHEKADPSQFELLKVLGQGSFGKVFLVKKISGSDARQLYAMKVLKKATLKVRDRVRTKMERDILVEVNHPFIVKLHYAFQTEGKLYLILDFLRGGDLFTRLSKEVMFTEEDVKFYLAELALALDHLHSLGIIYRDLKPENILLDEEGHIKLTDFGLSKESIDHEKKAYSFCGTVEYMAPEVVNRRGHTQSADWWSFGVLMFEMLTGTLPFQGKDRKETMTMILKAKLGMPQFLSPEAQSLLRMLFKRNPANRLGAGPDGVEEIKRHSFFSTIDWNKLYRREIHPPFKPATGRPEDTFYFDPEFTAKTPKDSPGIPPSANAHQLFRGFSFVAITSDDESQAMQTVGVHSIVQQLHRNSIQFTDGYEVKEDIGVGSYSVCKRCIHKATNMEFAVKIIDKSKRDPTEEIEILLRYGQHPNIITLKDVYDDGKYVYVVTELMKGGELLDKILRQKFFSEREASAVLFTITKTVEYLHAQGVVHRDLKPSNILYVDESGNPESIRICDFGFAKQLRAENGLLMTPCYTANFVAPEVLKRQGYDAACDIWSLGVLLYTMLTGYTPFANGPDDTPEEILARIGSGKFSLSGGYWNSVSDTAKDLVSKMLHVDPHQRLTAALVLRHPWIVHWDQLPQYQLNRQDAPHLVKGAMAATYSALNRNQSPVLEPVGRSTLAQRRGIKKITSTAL
Sequence of Homeodomain-interacting protein kinase 1 (Homo sapiens) (Q86Z02 whole entry, looked up): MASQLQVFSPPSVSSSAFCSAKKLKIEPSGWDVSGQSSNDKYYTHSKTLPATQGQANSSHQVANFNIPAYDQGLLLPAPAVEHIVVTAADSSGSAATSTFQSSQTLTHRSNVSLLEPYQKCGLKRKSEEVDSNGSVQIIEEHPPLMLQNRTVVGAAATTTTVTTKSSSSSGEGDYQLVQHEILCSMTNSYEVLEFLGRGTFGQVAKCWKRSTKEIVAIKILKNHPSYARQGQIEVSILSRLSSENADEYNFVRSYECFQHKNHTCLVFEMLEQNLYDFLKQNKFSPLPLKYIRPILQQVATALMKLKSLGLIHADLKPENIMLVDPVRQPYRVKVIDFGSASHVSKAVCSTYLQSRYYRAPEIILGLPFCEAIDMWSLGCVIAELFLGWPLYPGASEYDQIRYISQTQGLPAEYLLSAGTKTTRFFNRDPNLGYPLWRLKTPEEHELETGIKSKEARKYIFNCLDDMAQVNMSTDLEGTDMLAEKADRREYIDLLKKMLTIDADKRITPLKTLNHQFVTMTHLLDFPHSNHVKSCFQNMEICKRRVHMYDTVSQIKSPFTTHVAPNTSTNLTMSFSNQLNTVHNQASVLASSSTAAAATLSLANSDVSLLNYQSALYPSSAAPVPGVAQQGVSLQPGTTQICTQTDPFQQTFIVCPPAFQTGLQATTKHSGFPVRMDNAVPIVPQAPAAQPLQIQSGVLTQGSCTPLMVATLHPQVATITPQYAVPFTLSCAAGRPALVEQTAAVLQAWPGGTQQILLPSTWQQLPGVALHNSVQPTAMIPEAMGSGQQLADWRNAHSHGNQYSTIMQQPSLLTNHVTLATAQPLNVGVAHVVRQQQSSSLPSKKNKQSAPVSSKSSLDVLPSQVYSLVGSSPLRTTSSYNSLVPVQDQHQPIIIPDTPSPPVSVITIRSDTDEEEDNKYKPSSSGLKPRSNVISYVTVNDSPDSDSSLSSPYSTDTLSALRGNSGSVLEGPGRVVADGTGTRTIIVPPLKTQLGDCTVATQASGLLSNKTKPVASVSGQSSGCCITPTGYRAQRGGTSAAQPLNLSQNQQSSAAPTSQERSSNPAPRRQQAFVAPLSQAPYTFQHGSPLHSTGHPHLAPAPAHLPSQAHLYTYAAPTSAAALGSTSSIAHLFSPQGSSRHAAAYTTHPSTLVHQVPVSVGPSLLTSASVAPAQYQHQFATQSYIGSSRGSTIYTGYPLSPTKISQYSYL
Sequence of Serine/threonine-protein kinase 26 (Homo sapiens) (Q9P289 2-416 limits assumed): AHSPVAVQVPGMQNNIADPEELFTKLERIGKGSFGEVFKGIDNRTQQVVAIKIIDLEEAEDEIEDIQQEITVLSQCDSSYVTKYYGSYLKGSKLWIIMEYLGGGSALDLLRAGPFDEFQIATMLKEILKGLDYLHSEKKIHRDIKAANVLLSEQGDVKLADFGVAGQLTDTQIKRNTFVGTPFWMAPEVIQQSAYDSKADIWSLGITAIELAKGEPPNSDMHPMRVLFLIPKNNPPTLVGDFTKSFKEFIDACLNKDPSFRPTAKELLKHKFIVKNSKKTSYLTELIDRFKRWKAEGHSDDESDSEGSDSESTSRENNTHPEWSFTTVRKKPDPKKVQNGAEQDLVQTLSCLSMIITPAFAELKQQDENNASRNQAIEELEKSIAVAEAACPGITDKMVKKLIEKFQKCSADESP
Sequence of Serine/threonine-protein kinase TAO1 (Homo sapiens) (Q7L7X3 whole entry): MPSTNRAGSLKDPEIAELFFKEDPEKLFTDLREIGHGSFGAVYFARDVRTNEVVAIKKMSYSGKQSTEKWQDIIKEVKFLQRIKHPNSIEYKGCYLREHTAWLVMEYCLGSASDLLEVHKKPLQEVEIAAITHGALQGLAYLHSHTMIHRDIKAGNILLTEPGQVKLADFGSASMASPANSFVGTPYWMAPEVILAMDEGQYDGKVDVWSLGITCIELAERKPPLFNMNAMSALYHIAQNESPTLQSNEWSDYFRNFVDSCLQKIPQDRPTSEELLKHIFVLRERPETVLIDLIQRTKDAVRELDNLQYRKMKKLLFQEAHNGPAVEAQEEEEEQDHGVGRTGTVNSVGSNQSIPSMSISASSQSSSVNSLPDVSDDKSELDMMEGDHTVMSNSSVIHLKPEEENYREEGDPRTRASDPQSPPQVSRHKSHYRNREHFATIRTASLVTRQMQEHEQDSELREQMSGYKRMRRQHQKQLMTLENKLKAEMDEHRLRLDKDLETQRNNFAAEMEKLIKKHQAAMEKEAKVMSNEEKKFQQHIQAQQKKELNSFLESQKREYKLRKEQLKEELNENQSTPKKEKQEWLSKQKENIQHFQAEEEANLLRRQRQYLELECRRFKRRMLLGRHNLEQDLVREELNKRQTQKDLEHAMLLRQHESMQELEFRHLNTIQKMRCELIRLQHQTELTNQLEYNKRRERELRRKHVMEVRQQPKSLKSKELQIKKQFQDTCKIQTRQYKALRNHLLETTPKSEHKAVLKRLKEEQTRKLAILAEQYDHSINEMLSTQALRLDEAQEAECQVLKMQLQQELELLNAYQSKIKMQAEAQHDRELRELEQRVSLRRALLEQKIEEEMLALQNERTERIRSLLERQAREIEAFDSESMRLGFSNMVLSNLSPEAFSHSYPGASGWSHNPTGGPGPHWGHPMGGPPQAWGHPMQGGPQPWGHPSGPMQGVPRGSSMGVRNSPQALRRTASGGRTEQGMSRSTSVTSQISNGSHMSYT
Sequence of Protein kinase C zeta type (Homo sapiens) (Q05513 whole entry): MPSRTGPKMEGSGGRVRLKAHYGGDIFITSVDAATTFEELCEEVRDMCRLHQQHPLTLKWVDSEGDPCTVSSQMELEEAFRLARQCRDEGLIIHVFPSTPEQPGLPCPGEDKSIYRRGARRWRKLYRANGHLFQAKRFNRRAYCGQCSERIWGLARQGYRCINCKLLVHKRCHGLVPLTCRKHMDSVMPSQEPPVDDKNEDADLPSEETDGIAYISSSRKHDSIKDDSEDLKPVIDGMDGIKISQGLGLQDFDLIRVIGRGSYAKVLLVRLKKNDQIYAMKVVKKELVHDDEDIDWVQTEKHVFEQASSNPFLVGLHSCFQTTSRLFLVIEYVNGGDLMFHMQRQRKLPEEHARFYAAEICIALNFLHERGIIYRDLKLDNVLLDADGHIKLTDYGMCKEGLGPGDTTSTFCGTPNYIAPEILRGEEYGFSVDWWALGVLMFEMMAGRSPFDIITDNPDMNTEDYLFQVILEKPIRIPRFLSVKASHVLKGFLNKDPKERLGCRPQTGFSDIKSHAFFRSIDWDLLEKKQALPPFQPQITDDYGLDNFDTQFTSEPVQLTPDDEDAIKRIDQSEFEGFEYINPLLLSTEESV
Sequence of Testis-specific serine/threonine-protein kinase 1 (Homo sapiens) (Q9BXA7 whole entry): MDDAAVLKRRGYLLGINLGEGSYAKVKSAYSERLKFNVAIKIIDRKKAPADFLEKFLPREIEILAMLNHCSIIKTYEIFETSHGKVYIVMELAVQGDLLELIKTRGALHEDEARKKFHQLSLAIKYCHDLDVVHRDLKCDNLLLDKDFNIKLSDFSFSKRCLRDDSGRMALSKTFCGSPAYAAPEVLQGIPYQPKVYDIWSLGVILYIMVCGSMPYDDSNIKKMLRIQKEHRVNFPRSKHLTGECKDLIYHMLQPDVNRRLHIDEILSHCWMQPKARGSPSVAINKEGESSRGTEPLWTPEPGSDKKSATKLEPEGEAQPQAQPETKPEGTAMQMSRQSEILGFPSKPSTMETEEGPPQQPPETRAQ
Sequence of NUAK family SNF1-like kinase 1 (O60285 whole entry): as the sequence (O60285 whole entry) above

## N#Cc1cnc(Nc2cc(NC[C@H]3CNCCO3)c(C(F)(F)F)cn2)cn1 [SRA-737]
[1]
  Tmax: 4.98 min
[2]
  Activity: 19%
[3]
  Activity: 87%
[4]
  Activity: 92%
[5]
  Activity: 6%
[6]
  Activity: 84%
[7]
  Activity: 43%
[8]
  Activity: 96%
[9]
  Activity: 36%
[10]
  Activity: 77%
[11]
  Activity: 124%
[12]
  Activity: 77%
[13]
  Activity: 44%
[14]
  Activity: 54%
[15]
  Activity: 53%
[16]
  Activity: 82%
[17]
  Activity: 31%
Homo sapiens
  Activity: 13%
[18]
  Activity: 38%
[19]
  Activity: 36%
[20]
  Activity: 35%
[21]
  inhibition: 93%
[22]
  inhibition: 94%
[23]
  pIC50: 6.15
HT-29
  Activity: Active
Mus musculus [24]
  Activity: Active
Mus musculus [25]
  Activity: Active
[26]
  Activity: Toxic
[27]
  Activity: Toxic
